Paper PMC9868778 (Planta Medica, 2022)
Several values for one entry are separate records, joined by “and”; a condition that tells them apart may be missing. Equal values may be shown once. Read-outs that look alike come from different tables or passages of the source.

How the values were obtained:
[1] = for transfer across the placental barrier (maternal to fetal circuit): 5 µM added to maternal circuit, 360 min perfusion; for time to steady-state concentration: 5 µM in maternal circuit; for F perfusate (% found): fetal perfusate after 360 min; for F perfusate (% found) / M perfusate (% found): % of initial amount; for M perfusate (% found): maternal perfusate after 360 min; for steady-state concentration, fetal side / steady-state concentration, maternal side: % of initially analyzed concentration in the maternal sample
[2] = Perfusion system adherence test; type: in vitro ADME; details: % of initially analyzed concentration, 360 min, 5 µM in PM, n = 3
Procedure, shortened: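 No placenta in the chamber; only the maternal circuit was run, for 360 min. Test compound was dissolved directly in perfusion medium at a final 5 µM and run on its own. Quantified by U(H)PLC-MS/MS and expressed as % of the initial maternal concentration. Three independent experiments, mean ± SD.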

[3] = test system: placental tissue; assay: Viability and functionality of placental tissue during ex vivo perfusion; set-up: species or system human
Procedure, shortened: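 Ex vivo perfusion of human placental cotyledons with 100 mL medium per circuit. Fetal circuit gassed with 95% N2/5% CO2, maternal with 95% air/5% CO2. […] Glucose and lactate were measured by blood gas analyser at the start and end of perfusion; β-hCG and leptin by ELISA. Values were normalized to perfusion time and cotyledon weight; Brown-Forsythe/Welch ANOVA with Dunnett's T3.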

[4] = Fraction unbound in placental homogenate; type: in vitro ADME, human; details: for fraction unbound at 240 min, 2 µM: human, placental homogenate (5-fold diluted in PBS)
[5] = test system: placental tissue; assay: Histopathological evaluation of perfused placental tissue; set-up: species or system human
Procedure, shortened: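 Human placental tissue after ex vivo perfusion: sections taken immediately afterwards from the perfused area, the non-perfused area and the transitional area. Fixed in 4% paraformaldehyde ≥24 h, paraffin-embedded, cut at 2–3 µm. Stained with H&E, plus a modified Gram stain (Braun-Brenn) to check for bacterial contamination. Scored for intravascular thrombi, cytotrophoblast vacuolization, hydropic villous changes and villous endothelium viability, compared against non-perfused tissue.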

[6] = test system: noradrenaline transporter; details: expressed in murine N1 cells ref 23; cited from earlier work
[7] = test system: 5-HT 1A receptors; details: expressed in human CHO cell membranes ref 22; cited from earlier work
[8] = test system: serotonin transporter; details: expressed in murine S6 cells ref 23; cited from earlier work
[9] = Stability of compounds in PBS, perfusion medium and placental homogenate; type: in vitro ADME, human; details: 360 min, 4 °C and 37 °C
[10] = during 360 min, control perfusions
[11] = 5 µM, compared with antipyrine control perfusions
[12] = perfused tissue, individual experiments 1-4
[13] = perfused tissue, individual experiments 1-4, listed as Protopine

Row | Compound | transfer across the placental barrier (maternal to fetal circuit) [1] | time to steady-state concentration [1] | F perfusate (% found) [1] [%] | M perfusate (% found) [1] [%] | adherence to perfusion equipment (compound lost) [2] | fraction unbound at 240 min, 2 µM [4] | steady-state concentration, fetal side [1] [%] | steady-state concentration, maternal side [1] | effect on placental viability and metabolic activity (glucose consumption, lactate production) [3, 11] | further results
1 | Cc1cc(=O)n(-c2ccccc2)n1C [antipyrine] | readily crossed the placental barrier | approximately 120 min | 19.8 | 22.0 | 7.4 ± 4.7% | 1 |  |  |  | time to equilibrium between maternal and fetal circuits ([1]; connectivity control in perfusions with protopine): 120 to 240 min; leptin production ([3]; control perfusions): 334.8 pg/g/min; β-hCG production ([3]; control perfusions): 95.7 mU/g/min; lactate production [3, 10]: 0.27 µmol/g/min; total glucose consumption [3, 10]: 0.39 µmol/g/min
2 | CN(C)CCCC1(c2ccc(F)cc2)OCc2cc(C#N)ccc21 (stereo not drawn) [citalopram] | crossed the human placental barrier | approximately 60 min | 6.4 | 11.4 | 48.4% and 48.4 ± 12.9% | 0.21 ± 0.01 | 11 | 22% | did not impair placental viability and metabolic activity | 
3 | CN1C(=O)CN=C(c2ccccc2)c2cc(Cl)ccc21 [diazepam] | crossed the human placental barrier | approximately 45 min |  | 7.9 | 54.8% and 54.8 ± 12.7% |  |  |  | did not impair placental viability and metabolic activity | steady-state concentration (side not specified) ([1]; % of initially analyzed concentration, slow decrease until 360 min): 24%
4 | protopine | rapidly transferred from the maternal to the fetal circuit |  | 14.0 | 23.1 | 20.4% and 20.4 ± 9.5% |  | ~20 | approximately 27% | did not impair placental viability and metabolic activity | damage of placental tissue (endothelium, vascular rupture, thrombi, trophoblast vacuolization) ([5]; overall assessment): did not cause apparent damage of placental tissue; Thrombi in vessels of stem villi [5, 12]: 0%; Thrombi in villous vessels [5, 12]: 5%; Thrombi in villous vessels [5, 13]: 1% and 0%; Vacuolated trophoblast in villi [5, 13]: 0% and 20% and 1% (2×); transfer across the placental barrier (maternal to fetal circuit) ([1]; listed as Protopine): transferred from the maternal to the fetal circuit; fetal-maternal concentration ratio (FM ratio) ([1]; after 360 min, antipyrine from control perfusions): 0.75; Final recovery (% found) ([1]; sum of fetal and maternal perfusates, sampling and system adherence, 360 min): 71.4 ± 8.6%; inhibition of noradrenaline transporter [6]: inhibitor; effect on β-hCG and leptin production [3, 11]: did not inhibit; effect on placental viability and metabolic activity (glucose consumption, lactate production) ([3]; 5 µM, compared with antipyrine control perfusions, listed as Protopine): did not affect placental viability or functionality; ligand at 5-HT 1A receptors [7]: ligand at 5-HT 1A receptors; inhibition of serotonin transporter [8]: inhibitor; stability in PM [9]: slightly less stable; Fraction unbound (fu,hom) ([4]; placental homogenate vs PBS, 2 µM, 240 min, 37 °C, 3 donors): 0.48 ± 0.04
